These results are taken from publication PMC10107787 (Chemistry (Weinheim an Der Bergstrasse, Germany), 2022).

Data set [1] is described as follows: Amide temperature coefficients by variable temperature 1H NMR. The class given is physicochemical. The method in brief: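 Variable-temperature ¹H NMR at 500 MHz with a cryoprobe, using 16 scans and a 0.7 s relaxation delay. DMSO‑d₆ series ran from 25 to 65 or 20 to 60 °C; the CDCl₃ series ran from 10 to 50 °C; both used 10 °C steps. Each NH coefficient was calculated as (δ_high−δ_low)/(T_high−T_low), in ppb/K.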

Data set [2] in a line: LogD7.4, miniaturized shake-flask procedure. The class given is physicochemical. The conditions noted are these: pH 7.4. The method in brief:
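Measured in three repeats, and the reported logD is their mean.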

The nature of data set [3]: Permeability across Caco-2 cell monolayers. The class given is in vitro ADME. The conditions noted are these: human, Caco-2, ER (efflux ratio, Papp BA/Papp AB), Caco-2 cell monolayers, no inhibitors. The gist of the method: (§1)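 Apical‑to‑basolateral and basolateral‑to‑apical Papp were measured across Caco‑2 monolayers. Efflux ratio is Papp BA/Papp AB. A parallel set was run with a cocktail of three inhibitors aimed at the three major efflux transporters. Papp AB is the mean±std of three repeats.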

Data set [4] has as its system Caco‐2 cell monolayers. As to the kind of experiment: Permeability across Caco-2 cell monolayers. Type of data set: in vitro ADME. The gist of the method: as §1

Take `C=C[C@@H]1C[C@]1(NC(=O)[C@@H]1C[C@@H](Oc2ncc(OC)c3ccc(Cl)cc23)CN1C(=O)[C@@H](NC(=O)OC(C)(C)C)C(C)(C)C)C(=O)NS(=O)(=O)C1CC1` [Asunaprevir]: the “Temperature coefficient, CDCl3” value in data set [1] (asunaprevir proton 1’’’‐NH) is on record as −4.3 ppb/K; in data set [1] (asunaprevir proton 1’’’’‐NH), −4.3 ppb/K; in data set [1] (asunaprevir proton 2’‐NH), −0.3 ppb/K. The figures for the “Temperature coefficient, DMSO‐d6” value in data set [1] (asunaprevir proton 1’’’‐NH), in data set [1] (asunaprevir proton 1’’’’‐NH) and in data set [1] (asunaprevir proton 2’‐NH) were −2.8 ppb/K, −3.5 ppb/K and 1.5 ppb/K, respectively. In data set [2], this compound came in with a logD of 3.1. Further, the efflux ratio in data set [3] worked out at 270.

On to `COC(=O)N[C@H](C(=O)N[C@@H](Cc1ccccc1)[C@@H](O)CN(Cc1ccc(-c2ccccn2)cc1)NC(=O)[C@@H](NC(=O)OC)C(C)(C)C)C(C)(C)C` [Atazanavir], for which the “Temperature coefficient, CDCl3” value was −2.0 ppb/K in data set [1] (atazanavir proton 4‐NH) and −1.0 ppb/K in data set [1] (atazanavir proton 15‐NH). For the same compound, the “Temperature coefficient, DMSO‐d6” value in data set [1] (atazanavir proton 4‐NH) was −9.8 ppb/K; in data set [1] (atazanavir proton 7‐NH), −4.3 ppb/K; in data set [1] (atazanavir proton 12‐NH), −3.5 ppb/K; in data set [1] (atazanavir proton 15‐NH) it was −6.5 ppb/K. In addition, in data set [3], the efflux ratio worked out at 40.

As to `COc1ccc2c(O[C@@H]3C[C@H]4C(=O)N[C@]5(C(=O)NS(=O)(=O)C6CC6)C[C@H]5/C=C\CCCCN(C)C(=O)[C@@H]4C3)cc(-c3nc(C(C)C)cs3)nc2c1C` [Simeprevir], in data set [1] (simeprevir proton 1’’’‐NH), the “Temperature coefficient, CDCl3” value was −8.8 ppb/K and the “Temperature coefficient, DMSO‐d6” value was −2.5 ppb/K. Moreover, in data set [1] (simeprevir proton 13‐NH), the “Temperature coefficient, CDCl3” value was −1.3 ppb/K and the “Temperature coefficient, DMSO‐d6” value is on record as −1.0 ppb/K. Besides, the logD in data set [2] was 3.7. The “ER+Inhibitors” value in data set [4] (Caco-2, in the presence of the efflux inhibitor cocktail) is “highest efflux ratio”. In addition, the “ER (efflux ratio, Papp BA/Papp AB)” value in data set [4] (Caco-2 cell monolayers, no inhibitors) is “largest”. For the same compound, the efflux ratio in data set [3] was determined as 330.

On to `COC(=O)N[C@H](C(=O)N1CCC[C@H]1c1nc(-c2ccc(-c3ccc(-c4c[nH]c([C@@H]5CCCN5C(=O)[C@@H](NC(=O)OC)C(C)C)n4)cc3)cc2)c[nH]1)C(C)C` [Daclatasvir], for which, in data set [1] (daclatasvir proton 2’’’‐NH), the “Temperature coefficient, CDCl3” value is recorded as −3.3 ppb/K and the “Temperature coefficient, DMSO‐d6” value was −3.8 ppb/K. The pH-dependent lipophilicity (logD) in data set [2] is 3.9. Also, the efflux ratio in data set [3] amounted to 38.
